Only some compounds are listed: those with a hit (about 1.5% of all), similar ones and a draw of the others.
APJ ag: agonists of human apelin receptor APJ, primary screen, CHO-K1 cells, PathHunter beta-arrestin, luminescence; 0% DMSO wells, 100% apelin; AID 2520, 2010; activation, % at 20 µM; 0.11% of 330,000 active; P35414;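 active = activation more than six SD over the plate average, tested at 20 µM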;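 note: 0% = DMSO alone and 100% = apelin-13 at 10 nM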
Target sequence (P35414 whole entry, looked up): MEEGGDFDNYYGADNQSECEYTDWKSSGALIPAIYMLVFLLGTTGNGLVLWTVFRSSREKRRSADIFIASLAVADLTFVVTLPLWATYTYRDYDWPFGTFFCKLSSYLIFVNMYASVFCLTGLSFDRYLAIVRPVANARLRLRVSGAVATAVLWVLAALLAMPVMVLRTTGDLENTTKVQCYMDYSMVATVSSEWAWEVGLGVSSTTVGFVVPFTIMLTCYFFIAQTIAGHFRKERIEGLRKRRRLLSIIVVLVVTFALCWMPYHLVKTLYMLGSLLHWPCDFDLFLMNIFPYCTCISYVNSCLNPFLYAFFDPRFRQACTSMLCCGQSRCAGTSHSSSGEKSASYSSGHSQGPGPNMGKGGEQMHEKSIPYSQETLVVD
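Assay system: CHO-K1 APJ beta-arrestin complementation cell line / Compound: single test compound dose, 20 µM final, 1% DMSO / Times: overnight seeding, 90 min compound at 25 °C, 1 h detection / Technique: beta-gal luminescence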
EBI2 antag: EBI2 receptor antagonists, beta-arrestin recruitment, primary screen, cell-based, luminescence, 7a,25-OHC stimulation, uHTS. G-protein coupled receptor 183 (Homo sapiens), P32249. 7a,25-OHC stimulated. inhibition, % at 5 µM. 0.81% of 360,000 active; in the data active = inhibition above about 38%;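 note: enzyme fragment complementation signal reports receptor beta-arrestin coupling in cells; 0% = agonist plus DMSO wells and 100% = wells without agonist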
CCR6 antagonist: CCR6 receptor antagonists, primary screen, cell-based, CHO-K1, luminescence, beta-arrestin, uHTS; inhibition, % at 20 µM; 0.49% of 340,000 active; CHO-K1 CCR6 PathHunter beta-arrestin, CCL20-stimulated;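 active = compounds whose inhibition of the agonist-driven luminescence signal at 20 µM reaches about 50%, limit read from the data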;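 note: cells stimulated with CCL20 at 14 nM final; plate controls were DMSO with CCL20 for no effect and DMSO without agonist for full effect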
CXCR6 block: CXCR6 receptor inhibitors, primary screen, cell-based, beta-arrestin, luminescence, CHO-K1 PathHunter, 1536-well; C-X-C chemokine receptor type 6 (Homo sapiens), O00574; 0.36% of 360,000 active; inhibition, % at 20 µM; in the data active = inhibition above about 34%, passing the limit was not always enough;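 note: antagonist mode with CXCL16 agonist at 10 nM final; 0% = 10 nM CXCL16 with DMSO and 100% = unstimulated wells without agonist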
APJ antagonist: antagonists of human apelin receptor APJ, primary screen, CHO-K1 cells, beta-arrestin complementation, luminescence. 0.32% of 330,000 active. inhibition, % at 20 µM. P35414;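 active = inhibition above about 40% at 20 µM, limit read from the data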;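 note: cells challenged with 10 nM apelin-13 agonist together with compound; plate controls were apelin-13 plus DMSO wells for no effect and DMSO wells lacking apelin-13 for full effect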
EBI2 antag conf: EBI2 antagonist hit retest, beta-arrestin, confirmation, cell-based, single concentration, luminescence, 7a,25-OHC stimulation; shares compounds with EBI2 antag; 7a,25-OHC antagonism; inhibition, % at 5 µM; 29% of 2,400 active; AID 651997, 2013;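 active = inhibition of at least 50%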
EBI2 agonist: EBI2 agonist activity of antagonist hits, confirmation, counter-screen for EBI2 antagonist project, cell-based, single concentration, agonist mode, luminescence | shares compounds with EBI2 antag | EBI2-expressing cells, 60 min; 0% vehicle, 100% 7α,25-dihydroxycholesterol control | activation, % at 5 µM | 2,400 tested, under 10 active | AID 652000, 2013;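 active = activation of at least 50%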
bGal cs: E. coli beta-galactosidase enzyme inhibition, confirmation, counter-screen for EBI2 antagonist project, biochemical, luminescence, single concentration | shares compounds with EBI2 antag | purified beta-galactosidase, luminescent Galacton Star, 15 min | inhibition, % at 5 µM | 1% of 2,400 active | AID 652176, 2013;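 active = replicate-average signal at least 3 plate SD below neutral wells, shown as high inhibition, flagging enzyme-inhibiting false positives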;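 note: 0% = DMSO wells with enzyme and 100% = wells lacking enzyme; higher means stronger loss of beta-gal luminescence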
Numbers without * were called inactive; nt = no result shown.

SMILES	APJ ag	EBI2 antag	CCR6 antagonist	CXCR6 block	APJ antagonist	EBI2 antag conf	EBI2 agonist	bGal cs
CCCNC(=O)C1(C)CCN1C(=O)c1ccc(C(C)(C)C)cc1 (stereo not given)	nt	-9	nt	-2	nt	nt	nt	nt
COc1ccc(-n2cc(-c3ccc(Br)cc3)[nH]c2=S)cc1	-1	79*	-7	1	-6	52*	-2	-8
Cc1cc(N2CCN(Cc3ccccc3)CC2)n2nc(C)c(-c3ccccc3)c2n1	-3	47*	6	2	3	15	-1	-21
O=C(Nc1ccc2c(c1)OCCO2)C(CCc1ccccc1)N1CCN(c2ccc(F)cc2)CC1 (stereo not given)	nt	7	nt	4	nt	nt	nt	nt
O=C(N/N=C/c1ccccc1O)NC12CC3CC(CC(C3)C1)C2	2	42	18	27	-32	nt	nt	nt
O=C(NCc1ccccc1)C(c1cc2ccccc2o1)n1c(=O)c(-c2ccco2)nc2ccccc21 (stereo not given)	nt	-1	nt	nt	nt	nt	nt	nt
Cc1cc(Oc2nc3ccccn3c(=O)c2/C=C(\C#N)C(=O)NC2CCS(=O)(=O)C2)ccc1Cl (stereo not given)	3	49*	17	-16	-7	66*	-1	-14
CN1CCN(C(=O)c2cc3ccccc3[nH]2)CC1	-1	13	5	-10	21	nt	nt	nt
N#C/C(=C\c1ccc(Br)s1)C(=O)N1CCN(c2ccccc2)CC1	2	73*	5	9	7	21	0	8
CN1CCCC(OC(=O)c2cc(Cl)ccc2Cl)C1 (stereo not given)	-2	5	-10	-5	-2	nt	nt	nt
O=C(C(=O)N1CCN(C(=O)OCc2ccccc2)CC1)c1cccnc1	nt	4	nt	nt	nt	nt	nt	nt
CC(Oc1ccc2oc3ccccc3c2c1)C(=O)NC12CC3CC(CC(C3)C1)C2 (stereo not given)	-4	54*	13	-1	4	13	-1	-16
Cc1ccc(CNC(=O)c2ccc(N3CCCC3=O)cc2)cc1	1	63*	-1	-4	12	35	0	7
C/C=C/C1=CC(=O)C[C@H](c2ccc(Cl)cc2)C1	-4	-2	14	2	-1	nt	nt	nt
CSc1ccc(C(O)c2ncc(-c3ccc(F)cc3)[nH]2)cc1 (stereo not given)	nt	2	nt	-6	nt	nt	nt	nt
O=C(c1cc(=O)c2ccccc2o1)N1CCN(c2cccc(Cl)c2)CC1	-4	51*	-6	-2	-13	42	1	6
O=C(C[C@H]1C[C@@H]2c3cc(NC(=O)Nc4ccccc4F)ccc3O[C@@H]2[C@H](CO)O1)NCc1ccccn1	nt	2	nt	0	nt	nt	nt	nt
COc1cccc(-c2onc3ccc(C4(C)OCCO4)cc23)c1	5	48*	1	-13	-5	11	0	8
COc1ccc(N2CCN(C(=O)c3cc(=O)c4ccc(C)cc4o3)CC2)cc1	-2	50*	-6	-14	10	49	-2	-16
CC(C)(C)SCCNC(=O)COc1ccc(Cl)cc1	1	33	5	5	2	nt	nt	nt
CCOc1ccc(N=Cc2ccc3ccccc3c2)cc1	0	-1	-10	-6	7	nt	nt	nt
CC1(C(=O)N2CCCCC2)CCN1C(=O)c1ccccc1CCc1ccccc1 (stereo not given)	nt	-8	nt	12	nt	nt	nt	nt
Cc1cc(C)c(S(=O)(=O)N2CCN(C(=O)c3c(C)nn(-c4ccccc4)c3Cl)CC2)c(C)c1	nt	-7	2	-1	nt	nt	nt	nt
COc1ccc(CCC(=O)N2CCN(S(=O)(=O)c3ccc(C)cc3)CC2)cc1	-3	49*	8	-3	9	21	1	4
O=C(NCc1ccccc1)c1nc(-c2c(F)cccc2F)oc1-c1ccccc1	nt	-48	nt	nt	nt	nt	nt	nt
SMILES	APJ ag	EBI2 antag	CCR6 antagonist	CXCR6 block	APJ antagonist	EBI2 antag conf	EBI2 agonist	bGal cs
CCOC(=O)NC(=O)/C(C#N)=N/Nc1ccc(F)cc1	-6	78*	6	-1	18	11	1	-14
O=C(c1ccc(Cl)cc1)c1c[nH]c(C(=O)C(Cl)(Cl)Cl)c1	-4	42*	25	-4	25	47	3	0
CCOc1ccc(NC(=S)Nc2ccc(F)cc2)cc1	-2	59*	-11	-8	9	41	0	8
COc1ccc2c(C)c(C(=O)N3CCN(Cc4ccccc4)CC3)oc2c1	-1	45*	19	-3	-3	15	0	7
O=c1c2ccccc2n2c(-c3ccc(C(F)(F)F)cc3)nnc2n1Cc1ccccc1	2	47*	19	19	-7	22	-1	-10
COC(=O)C[C@H]1CC[C@H](NC(=O)c2ccc(F)cc2)[C@@H](CO)O1	nt	-4	nt	nt	nt	nt	nt	nt
COc1cc(NC(=O)N2CCc3nc(Nc4cc(Cl)cc(Cl)c4)ncc3C2)cc(OC)c1OC	nt	47*	nt	-4	nt	7	0	-15
COc1ccc(CNc2oc(COc3ccc(Cl)cc3)nc2C#N)cc1	1	42*	22	-3	-13	29	0	1
N=C1CCCC1C(=S)SCCC(N)=O (stereo not given)	nt	-4	nt	8	nt	nt	nt	nt
CCOC1=C2[C@H](c3ccc(Cl)cc3)N(S(=O)(=O)c3ccc(C)cc3)C[C@H]2n2c(=O)n(-c3ccccc3)c(=O)n2C1	nt	-2	nt	4	nt	nt	nt	nt
O=C(/C=C/c1cccc([N+](=O)[O-])c1)c1ccco1	0	-10	20	0	20	nt	nt	nt
O=C(COc1ccccc1)N1CCN(S(=O)(=O)c2ccc(Cl)cc2)CC1	3	49*	8	-6	-2	35	-1	-4
COc1cc2nc(CN3CCN(S(=O)(=O)c4ccccc4)CC3)[nH]c(=O)c2cc1OC	-1	47*	3	-17	11	23	-1	-9
NC(=O)[C@@H]1CC2(CC(c3cccc(NC(=O)COc4ccc(Cl)cc4)c3)=NO2)CN1C(=O)COc1ccc(Cl)cc1 (stereo not given in full)	16	53*	1	8	-5	24	-1	-18
C=CCOc1ccc(/C=C2\SC(N3CCCCC3)=NC2=O)cc1	-5	57*	14	-3	2	43	1	9
COc1ccc(S(=O)(=O)N2CCOCC2)cc1NC(=O)Cc1ccc(F)cc1	nt	6	nt	2	nt	nt	nt	nt
